Experimental data of several laboratories.
Compare with care: the assays were run in different laboratories.
Target: Megakaryocyte-associated tyrosine-protein kinase (MATK, Homo sapiens, UniProt P42679)
Sequence (P42679 1-507, as in one of the studies): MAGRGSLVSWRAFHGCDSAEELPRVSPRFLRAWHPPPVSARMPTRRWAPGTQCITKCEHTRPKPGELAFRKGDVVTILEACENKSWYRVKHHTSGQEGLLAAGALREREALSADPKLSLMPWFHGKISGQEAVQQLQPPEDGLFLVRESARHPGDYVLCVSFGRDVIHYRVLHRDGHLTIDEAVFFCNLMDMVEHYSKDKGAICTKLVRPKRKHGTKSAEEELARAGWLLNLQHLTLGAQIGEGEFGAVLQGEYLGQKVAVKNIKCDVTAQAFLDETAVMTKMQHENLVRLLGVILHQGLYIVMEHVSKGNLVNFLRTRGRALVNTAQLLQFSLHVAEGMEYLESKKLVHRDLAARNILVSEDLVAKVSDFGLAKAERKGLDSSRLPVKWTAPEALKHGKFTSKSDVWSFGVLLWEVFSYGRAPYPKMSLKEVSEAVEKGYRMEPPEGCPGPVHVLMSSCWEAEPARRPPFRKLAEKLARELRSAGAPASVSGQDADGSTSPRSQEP

`O=C(c1ccc(Nc2ncc(Cl)c(-c3ccc(Cl)s3)n2)cc1)N1CCC(N2CCCC2)CC1` has a remaining binding of 50% (binding, competition with immobilised ligand; 1 µM).
`CN(C)c1ncc(F)c(-c2cnn3ncccc23)n1` has a remaining binding of 79% (binding; 1 µM).
`Nc1ncc2c(n1)-c1c([nH]c3ccc(C#CC4CC4)cc13)CCCC2` has a remaining binding of 100% (binding, competition with immobilised ligand; 1 µM).
`C[C@H]1CCN(c2nccc(-c3cnn4ncccc34)n2)C1` has a remaining binding of 90% (binding; 1 µM).
For `C=CC(=O)N1CCC(C(=O)NCC(=O)N2CCN(c3nc(-c4cnc(N)nc4C(F)F)nc(N4CCOCC4)n3)CC2)CC1`, the remaining binding was 78% (binding, competition with immobilised ligand; 1 µM).
The remaining binding of `c1cncc(-c2cccc(Nc3nccc(NC4CCCCC4)n3)c2)c1` is reported as 71% (binding, competition with immobilised ligand; 10 µM).
`COc1cnc(Nc2cccc(S(N)(=O)=O)c2)nc1N1CCN(c2ccccc2)CC1` gave a remaining binding of 57% (binding, competition with immobilised ligand; 1 µM).
The remaining binding of `CN(c1nccc(-c2cnn3ncccc23)n1)C1CC1` is reported as 100% (binding; 1 µM).
`C[C@@H](c1cccc(C#N)c1)n1cc(Cl)cc(C(N)=O)c1=N` gave a remaining binding of 100% (cell-free assay, competition with immobilised ligand; 1 µM).
`O=C(NCCCN1CCOCC1)c1ccc(Nc2ncc(Cl)c(-c3ccc(Cl)s3)n2)cc1` gave a remaining binding of 48% (binding, competition with immobilised ligand; 1 µM).
The remaining binding of `CNCc1ccccc1-c1csc([C@@H](C)Nc2nc(C)nc3cc(OC)c(OC)cc23)c1` is reported as 57% (cell-free assay, competition with immobilised ligand; 1 µM).
`O=C(c1ccc(Nc2nccc(-c3cc4ccccc4s3)n2)cc1)N1CCC(N2CCCC2)CC1` gave a remaining binding of 67% (binding, competition with immobilised ligand; 1 µM).
With `CCCOc1ccc([C@@H]2[C@@H](C(=O)O)[C@H](c3ccc4c(c3)OCO4)CN2CC(=O)Nc2c(CC)cccc2CC)cc1` the remaining binding was 90% (cell-free assay, competition with immobilised ligand; 1 µM).
`F[C@@H]1CCN(c2nccc(-c3cnn4ncccc34)n2)C1` has a remaining binding of 80% (binding; 1 µM).
The remaining binding of `FC(F)(F)c1ccc2c(c1)nc(-c1cccnc1)n2C1CC1` is reported as 100% (cell-free assay, competition with immobilised ligand; 1 µM).
For `N[C@@H]1CCN(c2nccc(-c3cnn4ncccc34)n2)C1`, the remaining binding was 100% (binding; 1 µM).
For `NS(=O)(=O)c1cc(NC(=O)C2(c3ccccc3Cl)CC2)ccc1Oc1cccc(Cl)c1`, the remaining binding was 100% (cell-free assay, competition with immobilised ligand; 1 µM).
The remaining binding of `O=C(Nc1c[nH]nc1C(=O)NC1CCNCC1)c1cc(F)cc(F)c1` is reported as 84% (binding, competition with immobilised ligand; 1 µM).
`NS(=O)(=O)c1cc(NC(=O)Cc2ccccc2)ccc1Oc1cccc(Cl)c1` gave a remaining binding of 68% (cell-free assay, competition with immobilised ligand; 1 µM).
With `CC1CCCN1c1nccc(-c2cnn3ncccc23)n1` (centres unmarked) the remaining binding was 100% (binding; 1 µM).
